Experimental findings from ChEMBL document CHEMBL4680100, “Revisiting the SAR of the Antischistosomal Aryl Hydantoin (Ro 13-3978)” (J Med Chem, 2016) are described below.

As usually defined, the logD is the decadic logarithm of the distribution of all forms, ionised or not, between an organic phase and buffer at a given pH. As usually defined, the Cmax is the highest concentration seen after dosing. As usually defined, the ED50 is the dose at which the effect has come halfway, by size or by number of responders. What is called IC50 is the point on the concentration scale where inhibition reaches its midpoint. Usually Tmax stands for the time from dosing to the highest level.

In brackets after ≈: the same amount, converted by molar mass. Where only a bound is given, the exact number is not on record here.

The nature of series [1]: Octanol/water partition coefficient, logD of the compound at pH 7.4 by HPLC analysis.
The target in another series is Albumin (Homo sapiens, UniProt P02768). The experiment in a line: Protein binding in immobilized human serum albumin by HPLC analysis. The series is classed as ADME. The following applies: isolated protein. An outline of the steps: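 Binding estimated from gradient HPLC retention on a human albumin column, correlated against standard compounds of known protein binding.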

Series [2] in a line: Kinetic solubility of the compound in 0.01 M HCl at pH 2 by nephelometry. The following applies: read-out: Kinetic_solubility. The series is classed as physicochemical.
The nature of series [3]: Kinetic solubility of compound at pH 6.5 phosphate buffer by nephelometry. The series is classed as physicochemical. The following applies: read-out: Kinetic_solubility.
Series [4] in a line: Intrinsic clearance in human liver microsome in presence of NADPH-regenerating system incubated over 60 mins by LC-MS analysis. The following applies: microsomes, 1 h.
Series [5] can be described thus: Intrinsic clearance in mouse liver microsome in presence of NADPH-regenerating system incubated over 60 mins by LC-MS analysis. The following applies: microsomes, 1 h. (Microsomes from liver hold many membrane-bound enzymes, among them those of drug oxidation.)
In series [6] the test system is Schistosoma mansoni. The series is described as follows: Antischistosomal activity against Schistosoma mansoni infected in NMRI mouse assessed as reduction in total worm burden at 100 mg/kg, po administered as single dose starting on day 49 post-infection and measured at 28 days post treatment relative to control. The series is classed as functional. Details: scale not given: the % may be the effect or the level left; call rule not given here. The following applies: time 28 day. The essentials:
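S. mansoni-infected NMRI mice treated on day 49 post-infection with a single oral dose, dissolved or suspended in 7% v/v Tween 80, 3% v/v ethanol (10 mL/kg), five mice per group. Sacrificed and dissected 28 d post-treatment; worms counted to give total worm burden reduction versus untreated controls. Kruskal–Wallis test on medians, treatment versus control.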

Another series relates to L6. The series is described as follows: Cytotoxicity against rat L6 cells assessed as reduction in cell viability at up to 30 uM. The series is classed as cell-based.
A short description of series [7]: Cmax in male Swiss mouse at 100 mg/kg, po administered via gavage measured upto 48 hrs postdose by LC-MS analysis. The following applies: in vivo. On the set-up: route oral, dose 100 mg/kg, time <=48. The series is classed as ADME, organism-based. The essentials: (§1)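 Nonfasted male Swiss outbred mice (25–33 g, 7 per compound, fed ad libitum) were gavaged once at 10 mL/kg. Vehicle was 7% v/v Tween 80, 3% v/v ethanol in water, dosed within 1 h of preparation. Blood was drawn 0.25–48 h postdose (n = 2 per time point) into heparin with stabilizer, and plasma was quantified by LCMS. Noncompartmental analysis.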

Series [8] can be described thus: AUC (0 to last) in male Swiss mouse at 100 mg/kg, po administered via gavage measured upto 48 hrs postdose by LC-MS analysis. The series is classed as ADME, organism-based. Details: route oral, dose 100 mg/kg, time <=48. The following applies: in vivo.
The subject of series [9] is Schistosoma mansoni. The series is described as follows: Antischistosomal activity against adult Schistosoma mansoni cercariae infected in mouse assessed as effective dose causing reduction in worm burden. Format: functional.
Series [10] relates to Schistosoma mansoni. The series is described as follows: Antischistosomal activity against juvenile Schistosoma mansoni cercariae infected in mouse assessed as effective dose causing reduction in worm burden. Format: functional.
The target of series [11] is T1, Androgen receptor (Homo sapiens, UniProt P10275).
T1 sequence (P10275 whole entry): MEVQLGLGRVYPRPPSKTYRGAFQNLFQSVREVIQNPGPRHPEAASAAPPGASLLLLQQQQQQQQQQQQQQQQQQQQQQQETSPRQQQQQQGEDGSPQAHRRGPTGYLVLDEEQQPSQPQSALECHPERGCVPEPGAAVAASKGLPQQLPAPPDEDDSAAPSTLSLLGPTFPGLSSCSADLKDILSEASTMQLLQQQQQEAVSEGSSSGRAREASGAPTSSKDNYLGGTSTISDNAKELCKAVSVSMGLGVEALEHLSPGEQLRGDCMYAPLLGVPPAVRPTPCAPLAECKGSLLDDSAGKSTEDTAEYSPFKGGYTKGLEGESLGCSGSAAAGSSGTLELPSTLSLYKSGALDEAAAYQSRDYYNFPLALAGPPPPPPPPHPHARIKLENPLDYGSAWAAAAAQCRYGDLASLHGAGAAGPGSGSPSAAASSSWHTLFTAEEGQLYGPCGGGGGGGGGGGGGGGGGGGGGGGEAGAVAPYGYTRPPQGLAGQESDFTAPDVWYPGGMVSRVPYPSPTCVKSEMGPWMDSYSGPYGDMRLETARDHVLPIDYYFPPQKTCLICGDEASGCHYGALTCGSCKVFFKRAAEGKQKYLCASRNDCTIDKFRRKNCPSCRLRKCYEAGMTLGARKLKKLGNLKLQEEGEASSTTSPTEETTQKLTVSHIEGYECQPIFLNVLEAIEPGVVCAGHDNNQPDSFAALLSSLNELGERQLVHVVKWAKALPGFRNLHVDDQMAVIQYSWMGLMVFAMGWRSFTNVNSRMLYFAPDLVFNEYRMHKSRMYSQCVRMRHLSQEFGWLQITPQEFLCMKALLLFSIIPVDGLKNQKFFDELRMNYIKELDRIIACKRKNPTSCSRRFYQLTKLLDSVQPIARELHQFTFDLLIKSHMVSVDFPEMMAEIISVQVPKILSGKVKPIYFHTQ

The nature of series [12]: Tmax in male Swiss mouse at 100 mg/kg, po administered via gavage measured upto 48 hrs postdose by LC-MS analysis. The series is classed as ADME, organism-based. The following applies: in vivo. An outline of the steps:
as §1

Series [13] deals with T1, Androgen receptor. The following applies: lapc4.
Series [14] concerns Schistosoma mansoni. The experiment in a line: Antischistosomal activity against Schistosoma mansoni infected in mouse assessed as effective dose causing reduction in worm burden. The series is classed as functional.

Chain of Albumin (P02768 whole entry): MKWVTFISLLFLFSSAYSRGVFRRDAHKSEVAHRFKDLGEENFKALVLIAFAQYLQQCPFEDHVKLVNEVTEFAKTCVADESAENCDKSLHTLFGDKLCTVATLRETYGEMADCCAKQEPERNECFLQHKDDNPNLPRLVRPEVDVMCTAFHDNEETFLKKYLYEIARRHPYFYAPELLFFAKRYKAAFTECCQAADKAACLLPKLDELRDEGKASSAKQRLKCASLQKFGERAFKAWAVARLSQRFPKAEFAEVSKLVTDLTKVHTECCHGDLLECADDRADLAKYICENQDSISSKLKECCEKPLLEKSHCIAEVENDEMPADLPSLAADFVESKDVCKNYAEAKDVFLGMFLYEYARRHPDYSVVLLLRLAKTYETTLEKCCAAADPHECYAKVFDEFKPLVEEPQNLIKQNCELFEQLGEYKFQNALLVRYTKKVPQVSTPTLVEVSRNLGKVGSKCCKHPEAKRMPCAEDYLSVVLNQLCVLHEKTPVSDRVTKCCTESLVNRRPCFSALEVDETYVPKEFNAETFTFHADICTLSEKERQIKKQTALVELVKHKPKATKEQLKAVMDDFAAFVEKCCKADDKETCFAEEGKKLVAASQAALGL

Take `CC1(C)NC(=O)N(c2ccc(F)c(C(F)(F)F)c2)C1=O`: in series [1], the logD worked out at 2.7. Further, at Albumin, the PPB came to 52.1%. For the same compound, the solubility kinetic in series [2] and in [3] was over 100 µg/mL in each case. Further, the results for the CLH in series [4] and in [5] were 8 µL/min/mg and under 7 µL/min/mg, respectively. The Activity is reported as 95% in the series with Schistosoma mansoni [6] and “Non-Toxic” in the series with L6. Moreover, the Cmax in series [7] was found to be 124 µM. For the same compound, the AUClast in [8] was 2740 µM·h. In addition, the ED50 in the series with Schistosoma mansoni [9] amounted to 15 mg/kg; with Schistosoma mansoni [10], 140 mg/kg. The compound further registered an IC50 on Androgen receptor [11] of 4.4 µM.
`CN(C)C(=O)c1cc(N2C(=O)NC(C)(C)C2=O)ccc1F` returned a logD in series [1] of 0.9. In addition, at Albumin, the PPB was found to be 5.9%. Also, the solubility kinetic in series [2] and in series [3] was over 100 µg/mL in each case. Besides, the CLH in [4] and in series [5] was under 7 µL/min/mg each time. In addition, the Activity in the series on Schistosoma mansoni [6] is 30%; in the series with L6 it was “Non-Toxic”. Besides, the concentration in [7] peaked (Cmax) at 488 µM. Also, in series [12], the Tmax stood at 1 h. The compound further gave an AUClast in series [8] of 1360 µM·h. In addition, the IC50 at Androgen receptor [11] came out at 9.1 µM.
As to `CC1(C)C(=O)N(c2ccc(F)c(C(F)(F)F)c2)C(=O)N1CC(N)=O`, in [1], the logD is 2.2. On Albumin, this compound showed a PPB of 20.3%. In addition, the solubility kinetic in series [2] and in [3] was 50 µg/mL (≈ 144 µM) each time. Besides, the CLH in [4] and in series [5] was under 7 µL/min/mg each time. Moreover, the Activity is 25% with Schistosoma mansoni [6] and “Non-Toxic” in the series with L6. Besides, on Androgen receptor [13], the IC50 entry is “Not Active”.
Take `CCN1C(=O)N(c2ccc(F)c(C(F)(F)F)c2)C(=O)C1(C)C`: in series [1], the logD turned out to be 3.5. This compound also registered a PPB at Albumin of 49.3%. The figures for the solubility kinetic in [2] and in series [3] were 50 µg/mL (≈ 157 µM) and 25 µg/mL (≈ 78.5 µM), respectively. Moreover, the CLH was 30 µL/min/mg in series [4] and 32 µL/min/mg in [5]. Besides, the figures for the Activity in the series with Schistosoma mansoni [6] and in the series with L6 were 98% and “Non-Toxic”, respectively. Besides, in [7], the Cmax was 11.1 µM. Besides, the Tmax in series [12] was found to be 1 h. Besides, in [8], the AUClast came out at 103 µM·h. At Androgen receptor [11], this compound showed an IC50 of 0.14 µM.
In the case of `COC(=O)C(C)(C)NC(=O)Nc1ccc(F)c(C(F)(F)F)c1`, the ED50 with Schistosoma mansoni [14] amounted to 62 mg/kg.
